This note sets out measurements from ChEMBL document CHEMBL3272197, “Synthesis and in vitro evaluation of 8-hydroxyquinoline analogs as inhibitors of dental plaque” (J Med Chem, 1976).

The subject of data set [1] is Streptococcus mutans. As to the kind of experiment: Antibacterial activity against Streptococcus mutans 6715 assessed as growth inhibition at 10^-4 M after 24 hrs. Particulars: Streptococcus mutans, 6715, 24 h; read-out: GI. The class given is functional. Summed up: (§1)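 Test compounds as HCl salts were added in aqueous solution to sterile trypticase broth with 50% sucrose stock, then inoculated with a 24-hr culture of S. mutans 6715. Cultures were incubated anaerobically (Gaspak) at 37°. Bacterial growth was scored at 24 and 48 hr, with a solvent control run concurrently.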

Data set [2] concerns Streptococcus mutans. As to the kind of experiment: Antibacterial activity against Streptococcus mutans 6715 assessed as growth inhibition at 10^-4 M after 48 hrs. The class given is functional. The note with it: Streptococcus mutans, 6715, 48 h; read-out: GI. Summed up: as §1
The test system of data set [3] is Streptococcus mutans. As to the kind of experiment: Antibacterial activity against Streptococcus mutans 6715 assessed as growth inhibition at 10^-5 M after 24 hrs. The data set is classed as functional. Particulars: Streptococcus mutans, 6715, 24 h; read-out: GI. The method in brief: as §1
The nature of data set [4]: 1-Octanol-water partition coefficient, log P of the compound after 90 mins. The class given is physicochemical. The method in brief: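 Partitioning between 1-octanol and water. Phase volume ratio and sample amount set so that the aqueous-layer absorbance fell mostly between 0.2 and 0.9 in a 1-cm cell. The aqueous concentration was read spectrophotometrically and the octanol concentration was taken by difference. P = C_octanol/C_H2O. At least triplicate determinations used different sample amounts, and the mean log P is reported.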

Data set [5] relates to Streptococcus mutans. Briefly: Antibacterial activity against Streptococcus mutans 6715 assessed as inhibition of plaque formation in human teeth at 10^-1 M after 24 hrs. The class given is functional. The note with it: Streptococcus mutans, 6715, 24 h. Summed up: (§2)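 Sterilized extracted human teeth were immersed in Me2SO solutions of compound for two 1-min periods, each followed by 1-min air exposure. Teeth were then washed in distilled water for 5 min and incubated anaerobically at 37° in sucrose-containing trypticase broth with S. mutans.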

The test system of data set [6] is Streptococcus mutans. As to the kind of experiment: Antibacterial activity against Streptococcus mutans 6715 assessed as inhibition of plaque formation in human teeth at 10^-1 M after 48 hrs. The data set is classed as functional. Particulars: Streptococcus mutans, 6715, 48 h. Summed up:
as §2

Data set [7] has as its system Streptococcus mutans. As to the kind of experiment: Antibacterial activity against Streptococcus mutans 6715 assessed as inhibition of plaque formation in human teeth at 10^-2 M after 24 hrs. Particulars: Streptococcus mutans, 6715, 24 h. The data set is classed as functional. The method in brief:
as §2

The test system of data set [8] is Streptococcus mutans. As to the kind of experiment: Antibacterial activity against Streptococcus mutans 6715 assessed as inhibition of plaque formation in human teeth at 10^-2 M after 48 hrs. The note with it: Streptococcus mutans, 6715, 48 h. The class given is functional. The method in brief: as §2
Data set [9] deals with Streptococcus mutans. As to the kind of experiment: Antibacterial activity against Streptococcus mutans 6715 assessed as growth inhibition at 10^-5 M after 48 hrs. The data set is classed as functional. The note with it: Streptococcus mutans, 6715, 48 h; read-out: GI. The method in brief:
as §1

Data set [10] concerns Streptococcus mutans. As to the kind of experiment: Antibacterial activity against Streptococcus mutans 6715 assessed as growth inhibition at 10^-6 M after 24 hrs. The note with it: Streptococcus mutans, 6715, 24 h; read-out: GI. The data set is classed as functional. The method in brief:
as §1

Data set [11] has as its system Streptococcus mutans. Briefly: Antibacterial activity against Streptococcus mutans 6715 assessed as growth inhibition at 10^-6 M after 48 hrs. The data set is classed as functional. The note with it: Streptococcus mutans, 6715, 48 h; read-out: GI. The method in brief:
as §1

For the compound `COCc1ccc(O)c2ncccc12` [listing 1 of 2 here], the inhibition of growth at 100 µM was 100% in the data set with Streptococcus mutans [1] and 80% in the data set with Streptococcus mutans [2]. Also, in the data set on Streptococcus mutans [3], the inhibition of growth at 10 µM was found to be 0%.

In general, logP refers to the decadic logarithm of the partition coefficient of the neutral form, usually between octanol and water. Higher therefore signals a more lipophilic compound. The term inhibition denotes the drop in the measured response relative to a control, in per cent. Turning to `CCOC(=O)Cc1ccc(O)c2ncccc12` [listing 1 of 2 here], in data set [4], the logP at 1.5 h turned out to be 2.26. In addition, the inhibition at 100000 µM with Streptococcus mutans [5] was 100%; with Streptococcus mutans [6], 80%. Besides, the inhibition at 10000 µM in the data set on Streptococcus mutans [7] came to 20%; in the data set on Streptococcus mutans [8], 0%.

As to `Oc1ccc(O)c2ncccc12` [listing 1 of 2 here], the lipophilicity (logP) at 1.5 h in [4] is 1.42. In addition, the inhibition at 100000 µM came to 60% with Streptococcus mutans [5] and 0% in the data set with Streptococcus mutans [6]. For the same compound, the inhibition at 10000 µM in the data set with Streptococcus mutans [7] and in the data set on Streptococcus mutans [8] was 0% in each case.

Consider `Oc1ccc(F)c2cccnc12` [listing 1 of 2 here], for which the inhibition of growth at 100 µM with Streptococcus mutans [1] and with Streptococcus mutans [2] was 100% each time. In addition, the figures for the inhibition of growth at 10 µM with Streptococcus mutans [3] and in the data set with Streptococcus mutans [9] were 80% and 0%, respectively. Besides, the inhibition of growth at 1 µM in the data set on Streptococcus mutans [10] and in the data set on Streptococcus mutans [11] was 0% throughout.

In the case of `COC(=O)Cc1ccc(O)c2ncccc12` [listing 1 of 2 here], the inhibition of growth at 100 µM in the data set on Streptococcus mutans [1] and in the data set with Streptococcus mutans [2] was 100% each time. Moreover, the values for the inhibition of growth at 10 µM in the data set with Streptococcus mutans [3] and with Streptococcus mutans [9] were 60% and 0%, respectively. Moreover, the inhibition of growth at 1 µM in the data set on Streptococcus mutans [10] and with Streptococcus mutans [11] was 0% throughout.

As to `Oc1cccc2cccnc12`, the inhibition of growth at 100 µM with Streptococcus mutans [1] and with Streptococcus mutans [2] was 100% throughout. Moreover, the inhibition of growth at 10 µM in the data set with Streptococcus mutans [3] and with Streptococcus mutans [9] was 100% throughout. The inhibition of growth at 1 µM in the data set on Streptococcus mutans [10] and in the data set with Streptococcus mutans [11] was 0% in each case.

The compound `COC(=O)Cc1ccc(O)c2ncccc12` [listing 2 of 2 here] had a log partition coefficient (logP) at 1.5 h in data set [4] of 1.59. Further, the inhibition at 100000 µM with Streptococcus mutans [5] and with Streptococcus mutans [6] was 100% each time. The inhibition at 10000 µM worked out at 20% with Streptococcus mutans [7] and 0% in the data set with Streptococcus mutans [8].

In turn, `O=Cc1ccc(O)c2ncccc12` [listing 1 of 2 here] registered a logP at 1.5 h in data set [4] of 1.63. Moreover, the figures for the inhibition at 100000 µM with Streptococcus mutans [5] and in the data set with Streptococcus mutans [6] were 100% and 80%, respectively. Moreover, the inhibition at 10000 µM in the data set on Streptococcus mutans [7] and with Streptococcus mutans [8] was 40% in each case.

Regarding `CCOC(=O)Cc1ccc(O)c2ncccc12` [listing 2 of 2 here], the inhibition of growth at 100 µM in the data set with Streptococcus mutans [1] and in the data set with Streptococcus mutans [2] was 100% throughout. Moreover, the inhibition of growth at 10 µM stood at 100% in the data set with Streptococcus mutans [3] and 0% in the data set on Streptococcus mutans [9]. Also, the inhibition of growth at 1 µM in the data set with Streptococcus mutans [10] and in the data set with Streptococcus mutans [11] was 0% in each case.

In turn, `CC(=O)c1ccc(O)c2ncccc12` [listing 1 of 2 here] registered a lipophilicity (logP) at 1.5 h in data set [4] of 1.8. The inhibition at 100000 µM with Streptococcus mutans [5] and with Streptococcus mutans [6] was 100% in each case. The inhibition at 10000 µM in the data set with Streptococcus mutans [7] and with Streptococcus mutans [8] was 60% each time.

Turning to `CC(=O)c1ccc(O)c2ncccc12` [listing 2 of 2 here], the inhibition of growth at 100 µM in the data set on Streptococcus mutans [1] and in the data set on Streptococcus mutans [2] was 100% each time. In addition, the inhibition of growth at 10 µM in the data set on Streptococcus mutans [3] is 100%; in the data set on Streptococcus mutans [9] it was 0%. Also, the inhibition of growth at 1 µM with Streptococcus mutans [10] and in the data set on Streptococcus mutans [11] was 0% throughout.

In the case of `Oc1ccc(F)c2cccnc12` [listing 2 of 2 here], the log partition coefficient (logP) at 1.5 h in [4] amounted to 2.3. The inhibition at 100000 µM in the data set with Streptococcus mutans [5] and in the data set with Streptococcus mutans [6] was 80% each time. For the same compound, the inhibition at 10000 µM with Streptococcus mutans [7] was 80%; in the data set on Streptococcus mutans [8], 60%.

On to `OCc1ccc(O)c2ncccc12` [listing 1 of 2 here], for which the inhibition of growth at 100 µM in the data set with Streptococcus mutans [1] and with Streptococcus mutans [2] was 0% each time.

Consider `O=C(O)Cc1ccc(O)c2ncccc12` [listing 1 of 2 here], for which the inhibition of growth at 100 µM in the data set with Streptococcus mutans [1] and with Streptococcus mutans [2] was 0% throughout.

As to `Oc1ccc(I)c2cccnc12` [listing 1 of 2 here], the logP at 1.5 h in [4] came to 3.27. For the same compound, the inhibition at 100000 µM with Streptococcus mutans [5] and with Streptococcus mutans [6] was 100% in each case. Moreover, the inhibition at 10000 µM worked out at 80% in the data set on Streptococcus mutans [7] and 20% with Streptococcus mutans [8].

`OCc1ccc(O)c2ncccc12` [listing 2 of 2 here] displayed a logP at 1.5 h in [4] of 1. Further, the inhibition at 100000 µM in the data set on Streptococcus mutans [5] and in the data set on Streptococcus mutans [6] was 0% each time.

`N#CCc1ccc(O)c2ncccc12` [listing 1 of 2 here]: the lipophilicity (logP) at 1.5 h in [4] turned out to be 1.81. Also, the inhibition at 100000 µM in the data set with Streptococcus mutans [5] and in the data set on Streptococcus mutans [6] was 80% each time. Besides, the inhibition at 10000 µM in the data set on Streptococcus mutans [7] and in the data set on Streptococcus mutans [8] was 0% in each case.

In the case of `Oc1ccc(O)c2ncccc12` [listing 2 of 2 here], the inhibition of growth at 100 µM in the data set with Streptococcus mutans [1] and with Streptococcus mutans [2] was 0% in each case.

`O=C(O)Cc1ccc(O)c2ncccc12` [listing 2 of 2 here]: the inhibition at 100000 µM in the data set with Streptococcus mutans [5] and in the data set on Streptococcus mutans [6] was 0% throughout.

Compound `Oc1cccc2cccnc12` [OXYQUINOLINE] gave a lipophilicity (logP) at 1.5 h in data set [4] of 1.94. In addition, the inhibition at 100000 µM in the data set with Streptococcus mutans [5] and with Streptococcus mutans [6] was 100% in each case. In addition, the inhibition at 10000 µM in the data set on Streptococcus mutans [7] and in the data set with Streptococcus mutans [8] was 0% throughout.

On to `O=Cc1ccc(O)c2ncccc12` [listing 2 of 2 here], for which the inhibition of growth at 100 µM in the data set on Streptococcus mutans [1] and in the data set with Streptococcus mutans [2] was 100% in each case. In addition, the inhibition of growth at 10 µM with Streptococcus mutans [3] amounted to 0%.

For the compound `N#CCc1ccc(O)c2ncccc12` [listing 2 of 2 here], the inhibition of growth at 100 µM was 80% in the data set on Streptococcus mutans [1] and 20% with Streptococcus mutans [2]. For the same compound, the inhibition of growth at 10 µM in the data set with Streptococcus mutans [3] amounted to 0%.

`COCc1ccc(O)c2ncccc12` [listing 2 of 2 here] came in with a logP at 1.5 h in data set [4] of 1.78. For the same compound, the inhibition at 100000 µM in the data set with Streptococcus mutans [5] was 80%; with Streptococcus mutans [6] it was 60%. Also, the inhibition at 10000 µM with Streptococcus mutans [7] and in the data set with Streptococcus mutans [8] was 20% in each case.

`Oc1ccc(I)c2cccnc12` [listing 2 of 2 here]: the inhibition of growth at 100 µM with Streptococcus mutans [1] and with Streptococcus mutans [2] was 100% in each case. Moreover, the inhibition of growth at 10 µM is 100% with Streptococcus mutans [3] and 60% in the data set on Streptococcus mutans [9]. Further, the inhibition of growth at 1 µM with Streptococcus mutans [10] and in the data set with Streptococcus mutans [11] was 0% in each case.
